Reference: ChEMBL document CHEMBL1921722, “In vitro and in vivo evaluation of select kahalalide F analogs with antitumor and antifungal activities” (Bioorg Med Chem, 2011)
≈ marks a conversion by molar mass, not a printed value.

What was measured:
SR = assay: Cytotoxicity against human SR cells assessed as cell growth at 800 nM by sulforhodamine B assay relative to control; type: functional; settings: read-out: Activity
NCI-H522 [1] = assay: Cytotoxicity against human NCI-H522 cells assessed as cell growth at 800 nM by sulforhodamine B assay relative to control; type: functional; settings: read-out: Activity
BT-549 [2] = assay: Cytotoxicity against human BT549 cells by sulforhodamine B assay; type: functional
Summary of the method: (§1)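 Run at NCI in the DTP 60-cell-line human tumor panel by standard procedure. Compounds were first screened at a single concentration, then tested at five tenfold-spaced concentrations. GI50 is the concentration reducing treated-cell growth to half that of untreated controls; TGI is the concentration completely halting growth.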

HOP-62 = assay: Cytotoxicity against human HOP62 cells by sulforhodamine B assay; type: functional
Summary of the method: (§2)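 Run by the NCI Developmental Therapeutics Program on its 60-line human tumour cell panel using the standard procedure. Compounds went through a single-concentration prescreen first, and those active by NCI criteria went on to a five-concentration growth-inhibition test. GI50 is the concentration that cuts growth of treated cells to half that of untreated control cells.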

UACC-257 = assay: Cytotoxicity against human UACC257 cells assessed as cell growth at 8 uM by sulforhodamine B assay relative to control; type: functional; settings: read-out: Activity
NCI-H522 [3] = assay: Cytotoxicity against human NCI-H522 cells by sulforhodamine B assay; type: functional
Summary of the method: (§3)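 NCI Developmental Therapeutics Program 60-cell-line human tumor panel screen, run at NCI. A single-concentration pre-screen was followed by a five-concentration dose-response in 10-fold steps. GI50 is the concentration that reduces growth of treated cells to half that of untreated control cells. TGI is the concentration that completely halts growth.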

OVCAR-8 = assay: Cytotoxicity against human OVCAR8 cells assessed as cell growth at 8 uM by sulforhodamine B assay relative to control; type: functional; settings: read-out: Activity
NCI/ADR-RES = assay: Cytotoxicity against human NCI/ADR-RES cells assessed as cell growth at 80 uM by sulforhodamine B assay relative to control; type: functional; settings: read-out: Activity
K562 = assay: Cytotoxicity against human K562 cells assessed as cell growth at 8 nM by sulforhodamine B assay relative to control; type: functional; settings: read-out: Activity
UO-31 = assay: Cytotoxicity against human UO31 cells assessed as cell growth at 80 uM by sulforhodamine B assay relative to control; type: functional; settings: read-out: Activity
SK-MEL-5 = assay: Cytotoxicity against human SK-MEL-5 cells assessed as cell growth at 80 nM by sulforhodamine B assay relative to control; type: functional; settings: read-out: Activity
Hs-578T = assay: Cytotoxicity against human Hs578T cells assessed as cell growth at 80 nM by sulforhodamine B assay relative to control; type: functional; settings: read-out: Activity
U-251 = assay: Cytotoxicity against human U251 cells assessed as cell growth at 80 nM by sulforhodamine B assay relative to control; type: functional; settings: read-out: Activity
HT-29 = assay: Cytotoxicity against human HT-29 cells assessed as cell growth at 8 uM by sulforhodamine B assay relative to control; type: functional; settings: read-out: Activity
TK-10 = assay: Cytotoxicity against human TK10 cells assessed as cell growth at 80 nM by sulforhodamine B assay relative to control; type: functional; settings: read-out: Activity
SK-OV-3 = assay: Cytotoxicity against human SKOV3 cells assessed as cell growth at 8 nM by sulforhodamine B assay relative to control; type: functional; settings: read-out: Activity
T47D [4] = assay: Cytotoxicity against human T47D cells assessed as cell growth at 80 uM by sulforhodamine B assay relative to control; type: functional; settings: read-out: Activity
EKVX [5] = assay: Cytotoxicity against human EKVX cells by sulforhodamine B assay; type: functional; summary of the method: as §2
OVCAR-3 = assay: Cytotoxicity against human OVCAR3 cells assessed as cell growth at 800 nM by sulforhodamine B assay relative to control; type: functional; settings: read-out: Activity
786-0 = assay: Cytotoxicity against human 786-0 cells assessed as cell growth at 80 uM by sulforhodamine B assay relative to control; type: functional; settings: read-out: Activity; summary of the method: as §1
DU-145 = assay: Cytotoxicity against human DU145 cells assessed as cell growth at 800 nM by sulforhodamine B assay relative to control; type: functional; settings: read-out: Activity
HCT-116 = assay: Cytotoxicity against human HCT116 cells assessed as cell growth at 80 uM by sulforhodamine B assay relative to control; type: functional; settings: read-out: Activity
EKVX [6] = assay: Cytotoxicity against human EKVX cells assessed as cell growth at 8 nM by sulforhodamine B assay relative to control; type: functional; settings: read-out: Activity
UACC-62 = assay: Cytotoxicity against human UACC62 cells assessed as cell growth at 80 nM by sulforhodamine B assay relative to control; type: functional; settings: read-out: Activity
SK-MEL-2 = assay: Cytotoxicity against human SK-MEL-2 cells assessed as cell growth at 800 nM by sulforhodamine B assay relative to control; type: functional; settings: read-out: Activity
MDA-MB-435 = assay: Cytotoxicity against human MDA-MB-435 cells assessed as cell growth at 80 uM by sulforhodamine B assay relative to control; type: functional; settings: read-out: Activity
ACHN = assay: Cytotoxicity against human ACHN cells assessed as cell growth at 8 uM by sulforhodamine B assay relative to control; type: functional; settings: read-out: Activity; summary of the method: as §1
Cryptococcus neoformans = assay: Antimicrobial activity against Cryptococcus neoformans ATCC 90113 by CLSI method; type: functional, organism-based
OVCAR-4 [7] = assay: Cytotoxicity against human OVCAR4 cells assessed as cell growth at 80 uM by sulforhodamine B assay relative to control; type: functional; settings: read-out: Activity
T47D [8] = assay: Cytotoxicity against human T47D cells assessed as cell growth at 800 nM by sulforhodamine B assay relative to control; type: functional; settings: read-out: Activity
COLO 205 [9] = assay: Cytotoxicity against human COLO205 cells by sulforhodamine B assay; type: functional; summary of the method: as §1
BT-549 [10] = assay: Cytotoxicity against human BT549 cells assessed as cell growth at 80 nM by sulforhodamine B assay relative to control; type: functional; settings: read-out: Activity; summary of the method: as §1
OVCAR-4 [11] = assay: Cytotoxicity against human OVCAR4 cells assessed as cell growth at 8 nM by sulforhodamine B assay relative to control; type: functional; settings: read-out: Activity
NCI-H23 = assay: Cytotoxicity against human NCI-H23 cells assessed as cell growth at 8 uM by sulforhodamine B assay relative to control; type: functional; settings: read-out: Activity
COLO 205 [12] = assay: Cytotoxicity against human COLO205 cells assessed as cell growth at 800 nM by sulforhodamine B assay relative to control; type: functional; settings: read-out: Activity; summary of the method: as §1
SNB-75 = assay: Cytotoxicity against human SNB75 cells by sulforhodamine B assay; type: functional; summary of the method: as §3
Malme-3M = assay: Cytotoxicity against human MALME-3M cells assessed as cell growth at 80 nM by sulforhodamine B assay relative to control; type: functional; settings: read-out: Activity
OVCAR-4 [13] = assay: Cytotoxicity against human OVCAR4 cells assessed as cell growth at 800 nM by sulforhodamine B assay relative to control; type: functional; settings: read-out: Activity
T47D [14] = assay: Cytotoxicity against human T47D cells by sulforhodamine B assay; type: functional; summary of the method: as §3

## C/C=C1\NC(=O)[C@H](Cc2ccccc2)NC(=O)[C@@H](C(C)C)NC(=O)[C@@H]([C@@H](C)CC)NC(=O)[C@H](NC(=O)[C@H](NC(=O)[C@H](CCCNCc2ccc(F)c(C)c2)NC(=O)[C@H]2CCCN2C(=O)[C@H](NC(=O)[C@@H](NC(=O)[C@@H](NC(=O)[C@H](NC(=O)CCCC(C)C)C(C)C)[C@@H](C)O)C(C)C)C(C)C)[C@@H](C)CC)[C@@H](C)OC(=O)[C@H](C(C)C)NC1=O
SR
  growth at 0.8 µM: 98%
NCI-H522 [1]
  growth at 0.8 µM: 105%
BT-549 [2]
  GI50: 1230 nM
  LC50: 4570 nM
BT-549 [2]; read-out: pTGI (converted)
  TGI: 2340 nM
HOP-62
  GI50: 1200 nM
  LC50: 4370 nM
HOP-62; read-out: pTGI (converted)
  TGI: 2290 nM
UACC-257
  growth at 8 µM: -78%
NCI-H522 [3]
  GI50: 2570 nM
  LC50: > 75900 nM
NCI-H522 [3]; read-out: pTGI (converted)
  TGI: 35500 nM
OVCAR-8
  growth at 8 µM: -14%
NCI/ADR-RES
  growth at 80 µM: -60%
K562
  growth at 0.008 µM: 101%
UO-31
  growth at 80 µM: -11%
SK-MEL-5
  growth at 0.08 µM: 99%
Hs-578T
  growth at 0.08 µM: 97%
U-251
  growth at 0.08 µM: 100%
HT-29
  growth at 8 µM: -62%
TK-10
  growth at 0.08 µM: 105%
SK-OV-3
  growth at 0.008 µM: 102%
T47D [4]
  growth at 80 µM: -13%
EKVX [5]
  GI50: 759 nM
EKVX [5]; read-out: pLC50 (the source's name) (converted)
  CC50: 4370 nM
EKVX [5]; read-out: pTGI (converted)
  TGI: 1820 nM
OVCAR-3
  growth at 0.8 µM: 39%
786-0
  growth at 80 µM: -98%
DU-145
  growth at 0.8 µM: -85%
HCT-116
  growth at 80 µM: -94%
EKVX [6]
  growth at 0.008 µM: 101%
UACC-62
  growth at 0.08 µM: 104%
SK-MEL-2
  growth at 0.8 µM: 100%
MDA-MB-435
  growth at 80 µM: -36%
ACHN
  growth at 8 µM: -97%
Cryptococcus neoformans
  IC50: 950 nM
  MFC: 10 µM (≈ 16 µg/mL)
  MIC: 5 µM (≈ 8 µg/mL)
OVCAR-4 [7]
  growth at 80 µM: -20%
T47D [8]
  growth at 0.8 µM: -50%
COLO 205 [9]; read-out: GI50
  GI50: 135 nM
COLO 205 [9]; read-out: pGI50 (converted)
  GI50: 135 nM
BT-549 [10]
  growth at 0.08 µM: 76%
OVCAR-4 [11]
  growth at 0.008 µM: 100%
NCI-H23
  growth at 8 µM: -77%
COLO 205 [12]
  growth at 0.8 µM: -66%
SNB-75; read-out: GI50
  GI50: 370 nM
SNB-75; read-out: TGI
  TGI: 1250 nM
SNB-75; read-out: pGI50 (converted)
  GI50: 372 nM
SNB-75; read-out: pTGI (converted)
  TGI: 1260 nM
Malme-3M
  growth at 0.08 µM: 118%
OVCAR-4 [13]
  growth at 0.8 µM: 7%
T47D [14]; read-out: GI50
  GI50: 144 nM
T47D [14]; read-out: TGI
  TGI: 327 nM
T47D [14]; read-out: pGI50 (converted)
  GI50: 145 nM
T47D [14]; read-out: pTGI (converted)
  TGI: 331 nM
